Assays:
[1] = Drug metabolism assessed as NDM-1 (unknown origin)-mediated compound hydrolysis by measuring (S)-2-((1S,2R)-1-carboxy-2-hydroxypropyl)-5-(4-hydroxybutylidene)-2,5-dihydrothiazole-4-carboxylic acid formation at 5 mM incubated for 5 mins by 1H-NMR based analysis; assay type: ADME; details: bacteria, 5000 µM
Summary of the method: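 NDM-1 used at 5 μM with 5 mM faropenem, 5 min incubation, in 50 mM sodium phosphate, pH 7.5, 10% (v/v) D2O. Degradation products monitored by 700 MHz 1H NMR via methyl group signals.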

[2] = Drug metabolism assessed as OXA-48 (unknown origin)-mediated compound hydrolysis by measuring (R)-2-((1S,2R)-1-carboxy-2-hydroxypropyl)-5-(4-hydroxybutylidene)-2,5-dihydrothiazole-4-carboxylic acid formation at 5 mM incubated for 55 mins by 1H-NMR based analysis; assay type: ADME; details: bacteria, 5000 µM
Summary of the method: (§1)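 Reaction of OXA-48 (5 μM) with 5 mM faropenem for 55 min in 50 mM sodium phosphate pH 7.5, 10% (v/v) D2O. Products assigned from methyl group resonances in 700 MHz 1H NMR spectra.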

[3] = Drug metabolism assessed as OXA10 (unknown origin)-mediated compound hydrolysis by measuring (R)-2-((1S,2R)-1-carboxy-2-hydroxypropyl)-5-((R)-tetrahydrofuran-2-yl)-2,3-dihydrothiazole-4-carboxylic acid formation at 5 mM incubated for 16 hrs by 1H-NMR based analysis; assay type: ADME; details: bacteria, 5000 µM
Summary of the method: (§2)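 OXA-10 at 5 μM with 5 mM faropenem, incubated 16 h in 50 mM sodium phosphate, pH 7.5, 10% (v/v) D2O. Product formation read by 1H NMR (700 MHz) methyl group resonances.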

Bradyrhizobium japonicum [4] = details: USDA110
[5] = Drug metabolism assessed as VIM-1 (unknown origin)-mediated compound hydrolysis by measuring (S)-2-((1S,2R)-1-carboxy-2-hydroxypropyl)-5-((R)-tetrahydrofuran-2-yl)-2,3-dihydrothiazole-4-carboxylic acid formation at 5 mM incubated for 5 mins by 1H-NMR based analysis; assay type: ADME; details: bacteria, 5000 µM
Bacteria [6] = test system: Bacteria
[7] = Drug metabolism assessed as OXA10 (unknown origin)-mediated compound hydrolysis by measuring (S)-2-((1S,2R)-1-carboxy-2-hydroxypropyl)-5-((R)-tetrahydrofuran-2-yl)-2,3-dihydrothiazole-4-carboxylic acid formation at 5 mM incubated for 16 hrs by 1H-NMR based analysis; assay type: ADME; details: bacteria, 5000 µM; summary of the method: as §2
[8] = Drug metabolism assessed as OXA-23 (unknown origin)-mediated compound hydrolysis by measuring (R)-2-((1S,2R)-1-carboxy-2-hydroxypropyl)-5-(4-hydroxybutylidene)-2,5-dihydrothiazole-4-carboxylic acid formation at 2 mM incubated for 15 mins by 1H-NMR based analysis; assay type: ADME; details: bacteria, 0.25 h, 2000 µM
[9] = Drug metabolism assessed as VIM-2 (unknown origin)-mediated compound hydrolysis by measuring (S)-2-((1S,2R)-1-carboxy-2-hydroxypropyl)-5-(4-hydroxybutylidene)-2,5-dihydrothiazole-4-carboxylic acid formation at 5 mM incubated for 5 mins by 1H-NMR based analysis; assay type: ADME; details: bacteria, 5000 µM
[10] = Drug metabolism assessed as KPC-2 (unknown origin)-mediated compound hydrolysis by measuring (R)-2-((1S,2R)-1-carboxy-2-hydroxypropyl)-5-(4-hydroxybutylidene)-2,5-dihydrothiazole-4-carboxylic acid formation at 5 mM incubated for 72 mins by 1H-NMR based analysis; assay type: ADME; details: bacteria, 1.2 h, 5000 µM
[11] = Drug metabolism assessed as VIM-1 (unknown origin)-mediated compound hydrolysis by measuring (S)-2-((1S,2R)-1-carboxy-2-hydroxypropyl)-5-(4-hydroxybutylidene)-2,5-dihydrothiazole-4-carboxylic acid formation at 5 mM incubated for 5 mins by 1H-NMR based analysis; assay type: ADME; details: bacteria, 5000 µM
[12] = Drug metabolism assessed as VIM-2 (unknown origin)-mediated compound hydrolysis by measuring (R)-2-((1S,2R)-1-carboxy-2-hydroxypropyl)-5-(4-hydroxybutylidene)-2,5-dihydrothiazole-4-carboxylic acid formation at 5 mM incubated for 5 mins by 1H-NMR based analysis; assay type: ADME; details: bacteria, 5000 µM
Bacteria [13] = test system: Bacteria; remark: listed apart in the source
[14] = Drug metabolism assessed as OXA-48 (unknown origin)-mediated compound hydrolysis by measuring (R)-2-((1S,2R)-1-carboxy-2-hydroxypropyl)-5-((R)-tetrahydrofuran-2-yl)-2,3-dihydrothiazole-4-carboxylic acid formation at 5 mM incubated for 55 mins by 1H-NMR based analysis; assay type: ADME; details: bacteria, 5000 µM; summary of the method: as §1
[15] = Drug metabolism assessed as KPC-2 (unknown origin)-mediated compound hydrolysis by measuring (R)-2-((1S,2R)-1-carboxy-2-hydroxypropyl)-5-((R)-tetrahydrofuran-2-yl)-2,3-dihydrothiazole-4-carboxylic acid formation at 5 mM incubated for 72 mins by 1H-NMR based analysis; assay type: ADME; details: bacteria, 1.2 h, 5000 µM
Bradyrhizobium japonicum [16] = details: USDA110; remark: listed apart in the source
[17] = Drug metabolism assessed as L1 (unknown origin)-mediated compound hydrolysis by measuring (R)-2-((1S,2R)-1-carboxy-2-hydroxypropyl)-5-(4-hydroxybutylidene)-2,5-dihydrothiazole-4-carboxylic acid formation at 5 mM incubated for 5 mins by 1H-NMR based analysis; assay type: ADME; details: bacteria, 5000 µM
Summary of the method: (§3)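 L1 enzyme (125 nM) reacted with 5 mM faropenem for 5 min in 50 mM sodium phosphate pH 7.5 containing 10% (v/v) D2O. Product species assigned by 1H NMR (700 MHz) methyl resonances.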

[18] = Drug metabolism assessed as OXA-48 (unknown origin)-mediated compound hydrolysis by measuring (S)-2-((1S,2R)-1-carboxy-2-hydroxypropyl)-5-(4-hydroxybutylidene)-2,5-dihydrothiazole-4-carboxylic acid formation at 5 mM incubated for 55 mins by 1H-NMR based analysis; assay type: ADME; details: bacteria, 5000 µM; summary of the method: as §1
Klebsiella pneumoniae [19] = test system: Klebsiella pneumoniae
[20] = Drug metabolism assessed as L1 (unknown origin)-mediated compound hydrolysis by measuring (R)-2-((1S,2R)-1-carboxy-2-hydroxypropyl)-5-((R)-tetrahydrofuran-2-yl)-2,3-dihydrothiazole-4-carboxylic acid formation at 5 mM incubated for 5 mins by 1H-NMR based analysis; assay type: ADME; details: bacteria, 5000 µM; summary of the method: as §3
[21] = Inhibition of KPC-2 (unknown origin); design: species or system Bacteria
Bacteria [22] = test system: Bacteria; remark: listed apart in the source
[23] = Drug metabolism assessed as VIM-2 (unknown origin)-mediated compound hydrolysis by measuring (S)-2-((1S,2R)-1-carboxy-2-hydroxypropyl)-5-((R)-tetrahydrofuran-2-yl)-2,3-dihydrothiazole-4-carboxylic acid formation at 5 mM incubated for 5 mins by 1H-NMR based analysis; assay type: ADME; details: bacteria, 5000 µM
Klebsiella pneumoniae [24] = test system: Klebsiella pneumoniae; remark: listed apart in the source
[25] = Drug metabolism assessed as OXA-23 (unknown origin)-mediated compound hydrolysis by measuring (R)-2-((1S,2R)-1-carboxy-2-hydroxypropyl)-5-((R)-tetrahydrofuran-2-yl)-2,3-dihydrothiazole-4-carboxylic acid formation at 2 mM incubated for 15 mins by 1H-NMR based analysis; assay type: ADME; details: bacteria, 0.25 h, 2000 µM
[26] = Drug metabolism assessed as L1 (unknown origin)-mediated compound hydrolysis by measuring (S)-2-((1S,2R)-1-carboxy-2-hydroxypropyl)-5-((R)-tetrahydrofuran-2-yl)-2,3-dihydrothiazole-4-carboxylic acid formation at 5 mM incubated for 5 mins by 1H-NMR based analysis; assay type: ADME; details: bacteria, 5000 µM; summary of the method: as §3
[27] = Drug metabolism assessed as VIM-2 (unknown origin)-mediated compound hydrolysis by measuring (2R)-2-((1S,2R)-1-carboxy-2-hydroxypropyl)-5-((R)-tetrahydrofuran-2-yl)-2,5-dihydrothiazole-4-carboxylic acid formation at 5 mM incubated for 5 mins by 1H-NMR based analysis; assay type: ADME; details: bacteria, 5000 µM

C[C@@H](O)[C@H]1C(=O)N2C(C(=O)O)=C([C@H]3CCCO3)S[C@H]12 [FAROPENEM]
Drug metabolism [1]: Metabolite_Detected | Drug metabolism [2]: Metabolite_Detected | Drug metabolism [3]: Metabolite_Detected | kcat/Km (Bradyrhizobium japonicum [4]): 0.008 s⁻¹ µM⁻¹ | Drug metabolism [5]: Metabolite_Detected | kcat/Km (Bacteria [6]): 0.22 s⁻¹ µM⁻¹ | Drug metabolism [7]: Metabolite_Detected | Drug metabolism [8]: Metabolite_Detected | Drug metabolism [9]: Metabolite_Detected | Drug metabolism [10]: Metabolite_Detected | Drug metabolism [11]: Metabolite_Detected | Drug metabolism [12]: Metabolite_Detected | kcat (Bacteria [13]): 36.7 s⁻¹ | Drug metabolism [14]: Metabolite_Detected | Drug metabolism [15]: Metabolite_Detected | Km (Bradyrhizobium japonicum [16]): 245 µM | Drug metabolism [17]: Metabolite_Detected | Drug metabolism [18]: Metabolite_Detected | kcat (Klebsiella pneumoniae [19]): 14.7 s⁻¹ | Drug metabolism [20]: Metabolite_Detected | Ki [21]: 44.1 µM | kcat/Km (Bacteria [22]): 1.2 s⁻¹ µM⁻¹ | Drug metabolism [23]: Metabolite_Detected | kcat/Km (Klebsiella pneumoniae [24]): 0.15 s⁻¹ µM⁻¹ | Drug metabolism [25]: Metabolite_Detected | Drug metabolism [26]: Metabolite_Detected | Drug metabolism [27]: Metabolite_Detected

— ChEMBL document CHEMBL4732233, “Faropenem reacts with serine and metallo-β-lactamases to give multiple products” (Eur J Med Chem, 2021)
